Test results published in ChEMBL document CHEMBL4229369, “Design, synthesis and antitubercular evaluation of benzothiazinones containing a piperidine moiety” (Eur J Med Chem, 2018).
In brackets after ≈: the same amount, converted by molar mass.

What was measured:
Type in all cases: functional
[1] = test system: Mycobacterium tuberculosis; assay: Antitubercular activity against multi-drug resistant Mycobacterium tuberculosis isolate 16883 after 7 days by Alamar blue assay; details: isolate 16883, 168 h
Procedure, shortened: (§1)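 Inoculum grown to late log phase in Middlebrook 7H9 with 0.2% glycerol, 0.05% Tween 80 and 10% ADC, then washed in PBS, filtered through 8 µm to remove clumps and frozen at -80 °C. Twofold compound dilutions in 7H9-ADC-TG with 2 × 10⁵ CFU per well, 37 °C. Alamar blue and Tween 80 added on day 7, read after 16-24 h (ex 530/em 590 nm). MIC is the lowest concentration giving ≥90% fluorescence reduction versus bacterium-only controls.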

[2] = test system: Mycobacterium tuberculosis; assay: Antitubercular activity against multi-drug resistant Mycobacterium tuberculosis isolate 16995 after 7 days by Alamar blue assay; details: isolate 16995, 168 h; procedure, shortened: as §1
[3] = test system: Mycobacterium tuberculosis; assay: Antitubercular activity against multi-drug resistant Mycobacterium tuberculosis; procedure, shortened: as §1

O=c1nc(N2CCN(CC3CCCCC3)CC2)sc2c([N+](=O)[O-])cc(C(F)(F)F)cc12 [MACOZINONE]
MIC90 [1]: < 0.016 µg/mL
MIC90 [2]: < 0.016 µg/mL

CN(CC1CCCCC1)C1CCN(c2nc(=O)c3cc(C(F)(F)F)cc([N+](=O)[O-])c3s2)CC1
MIC [3]: 0.016 µg/mL (≈ 0.033 µM)

CO[C@H]1/C=C/O[C@@]2(C)Oc3c(C)c(O)c4c(O)c(c(/C=N/N5CCN(C)CC5)c(O)c4c3C2=O)NC(=O)/C(C)=C\C=C\[C@H](C)[C@H](O)[C@@H](C)[C@@H](O)[C@@H](C)[C@H](OC(C)=O)[C@@H]1C [RIFAMPIN]
MIC90 [1]: > 40 µg/mL
MIC90 [2]: > 40 µg/mL

O=c1nc(N2CCC(CN3CCC(C(F)(F)F)CC3)CC2)sc2c([N+](=O)[O-])cc(C(F)(F)F)cc12
MIC90 [1]: < 0.016 µg/mL
MIC90 [2]: < 0.016 µg/mL

NNC(=O)c1ccncc1 [ISONIAZID]
MIC90 [1]: > 40 µg/mL
MIC90 [2]: > 40 µg/mL
